Activity calls are given as the source filed them. No cut-off for these calls is given here.
How the values were obtained:
[1] = target: Histone deacetylase 3 (Homo sapiens, UniProt O15379); assay: Inhibition of human HDAC3 expressed in baculovirus infected insect cells using FLUOR DE LYS-SIRT1 as fluorogenic substrate preincubated for 10 mins followed by substrate addition and measured after 1 hr by spectrophotometer based analysis
[2] = target: T1, Protein deacetylase HDAC6 (Homo sapiens, UniProt Q9UBN7); assay: Inhibition of human HDAC6
T1 sequence (Q9UBN7 whole entry): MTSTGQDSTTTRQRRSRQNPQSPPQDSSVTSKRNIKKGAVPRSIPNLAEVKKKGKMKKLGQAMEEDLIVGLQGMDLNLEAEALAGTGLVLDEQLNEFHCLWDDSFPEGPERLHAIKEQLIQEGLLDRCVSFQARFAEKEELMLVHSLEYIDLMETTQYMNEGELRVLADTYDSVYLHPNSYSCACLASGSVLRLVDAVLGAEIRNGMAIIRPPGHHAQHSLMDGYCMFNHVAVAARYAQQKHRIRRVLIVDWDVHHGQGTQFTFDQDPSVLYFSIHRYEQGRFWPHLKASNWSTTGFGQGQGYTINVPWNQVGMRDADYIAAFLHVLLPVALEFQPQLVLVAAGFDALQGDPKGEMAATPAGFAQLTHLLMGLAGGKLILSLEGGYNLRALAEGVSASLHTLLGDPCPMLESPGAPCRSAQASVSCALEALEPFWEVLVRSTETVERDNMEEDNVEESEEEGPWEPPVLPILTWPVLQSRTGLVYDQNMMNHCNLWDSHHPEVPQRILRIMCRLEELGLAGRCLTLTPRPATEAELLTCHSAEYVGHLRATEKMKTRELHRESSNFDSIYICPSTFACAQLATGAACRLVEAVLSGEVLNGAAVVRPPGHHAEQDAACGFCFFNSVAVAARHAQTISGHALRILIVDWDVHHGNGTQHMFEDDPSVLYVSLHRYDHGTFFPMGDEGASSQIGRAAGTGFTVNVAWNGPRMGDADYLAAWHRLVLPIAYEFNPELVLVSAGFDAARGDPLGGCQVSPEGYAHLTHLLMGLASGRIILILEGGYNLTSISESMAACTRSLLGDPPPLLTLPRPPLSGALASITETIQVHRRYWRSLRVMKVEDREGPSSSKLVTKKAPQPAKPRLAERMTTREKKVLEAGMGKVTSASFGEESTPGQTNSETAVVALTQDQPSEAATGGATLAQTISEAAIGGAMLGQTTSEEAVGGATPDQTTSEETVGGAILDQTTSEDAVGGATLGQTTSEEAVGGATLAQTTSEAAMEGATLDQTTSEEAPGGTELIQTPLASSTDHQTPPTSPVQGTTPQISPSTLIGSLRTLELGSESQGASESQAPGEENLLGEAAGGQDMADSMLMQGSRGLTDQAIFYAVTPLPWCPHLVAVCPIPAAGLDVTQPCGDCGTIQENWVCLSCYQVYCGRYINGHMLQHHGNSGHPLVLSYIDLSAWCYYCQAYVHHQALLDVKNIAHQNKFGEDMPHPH

[3] = target: T2, Histone deacetylase 7 (Homo sapiens) (UniProt Q8WUI4); assay: Inhibition of human HDAC7 at 5 uM
T2 sequence (whole entry): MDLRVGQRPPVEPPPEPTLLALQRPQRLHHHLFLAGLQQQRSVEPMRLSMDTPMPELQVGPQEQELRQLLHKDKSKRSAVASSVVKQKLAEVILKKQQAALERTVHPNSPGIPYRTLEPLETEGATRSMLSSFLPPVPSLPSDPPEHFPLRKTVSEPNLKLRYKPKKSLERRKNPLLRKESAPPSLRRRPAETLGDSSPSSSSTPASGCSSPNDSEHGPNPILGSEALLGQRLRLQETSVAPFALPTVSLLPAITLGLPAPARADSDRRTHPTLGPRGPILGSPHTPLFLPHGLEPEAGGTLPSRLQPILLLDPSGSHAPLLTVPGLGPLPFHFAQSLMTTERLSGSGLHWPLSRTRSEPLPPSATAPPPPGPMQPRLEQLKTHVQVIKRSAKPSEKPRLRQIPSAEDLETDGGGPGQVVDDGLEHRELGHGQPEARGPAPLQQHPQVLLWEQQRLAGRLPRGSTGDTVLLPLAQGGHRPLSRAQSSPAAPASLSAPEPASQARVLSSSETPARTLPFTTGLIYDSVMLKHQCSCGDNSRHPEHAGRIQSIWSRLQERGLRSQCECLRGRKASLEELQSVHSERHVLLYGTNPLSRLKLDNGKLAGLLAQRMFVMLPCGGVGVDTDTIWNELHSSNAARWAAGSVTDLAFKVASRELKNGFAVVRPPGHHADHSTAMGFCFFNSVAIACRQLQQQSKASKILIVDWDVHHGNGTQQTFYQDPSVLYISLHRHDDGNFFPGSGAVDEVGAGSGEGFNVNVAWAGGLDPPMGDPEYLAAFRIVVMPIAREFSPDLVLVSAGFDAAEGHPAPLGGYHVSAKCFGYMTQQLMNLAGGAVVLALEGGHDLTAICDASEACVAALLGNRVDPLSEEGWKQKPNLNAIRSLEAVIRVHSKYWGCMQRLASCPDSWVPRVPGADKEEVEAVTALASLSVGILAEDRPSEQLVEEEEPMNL

[4] = target: Cytochrome P450 3A4 (Homo sapiens, UniProt P08684); assay: Inhibition of CYP3A4 (unknown origin); format: ADME
[5] = target: Cytochrome P450 2D6 (Homo sapiens, UniProt P10635); assay: Inhibition of CYP2D6 (unknown origin); format: ADME
[6] = Genotoxicity in Escherichia coli by Ames test; format: toxicity
Method in brief: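 Bacterial reverse mutation assay in two strains, Salmonella typhimurium and Escherichia coli, scoring reverse mutations.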

[7] = Unbound fraction in human plasma; format: ADME, cell-free
[8] = Volume of distribution at steady state in Wistar rat at 10 mg/kg, po or 2 mg/kg,iv by LC/MS/MS analysis; format: ADME, organism-based; details: in vivo
Method in brief: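 Compound dosed as the tartrate salt. Oral doses were 20 mg/kg in mouse, 10 mg/kg in rat and 5 mg/kg in minipig.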

[9] = AUC in Gottigen pig plasma 5 to 20 mg/kg, po by LC/MS/MS analysis; format: ADME, organism-based, Sus scrofa; set-up: route po; details: dose 5-20 mg/kg
Method in brief: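 Compound given orally as its tartrate salt at 20 mg/kg in mouse, 10 mg/kg in rat and 5 mg/kg in minipig.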

Chain of Cytochrome P450 2D6 (P10635 whole entry): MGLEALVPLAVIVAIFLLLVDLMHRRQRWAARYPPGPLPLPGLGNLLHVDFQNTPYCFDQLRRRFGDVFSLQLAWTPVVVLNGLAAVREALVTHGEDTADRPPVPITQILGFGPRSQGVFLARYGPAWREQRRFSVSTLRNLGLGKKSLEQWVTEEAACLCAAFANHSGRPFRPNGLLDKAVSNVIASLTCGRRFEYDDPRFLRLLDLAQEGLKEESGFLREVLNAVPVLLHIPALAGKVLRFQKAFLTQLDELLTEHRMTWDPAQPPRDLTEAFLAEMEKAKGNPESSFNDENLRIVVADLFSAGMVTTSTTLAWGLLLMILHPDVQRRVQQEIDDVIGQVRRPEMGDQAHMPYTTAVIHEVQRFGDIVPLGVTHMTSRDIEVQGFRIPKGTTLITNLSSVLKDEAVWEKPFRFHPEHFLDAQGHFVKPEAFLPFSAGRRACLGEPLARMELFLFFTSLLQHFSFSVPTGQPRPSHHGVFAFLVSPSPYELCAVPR
Chain of Cytochrome P450 3A4 (P08684 whole entry): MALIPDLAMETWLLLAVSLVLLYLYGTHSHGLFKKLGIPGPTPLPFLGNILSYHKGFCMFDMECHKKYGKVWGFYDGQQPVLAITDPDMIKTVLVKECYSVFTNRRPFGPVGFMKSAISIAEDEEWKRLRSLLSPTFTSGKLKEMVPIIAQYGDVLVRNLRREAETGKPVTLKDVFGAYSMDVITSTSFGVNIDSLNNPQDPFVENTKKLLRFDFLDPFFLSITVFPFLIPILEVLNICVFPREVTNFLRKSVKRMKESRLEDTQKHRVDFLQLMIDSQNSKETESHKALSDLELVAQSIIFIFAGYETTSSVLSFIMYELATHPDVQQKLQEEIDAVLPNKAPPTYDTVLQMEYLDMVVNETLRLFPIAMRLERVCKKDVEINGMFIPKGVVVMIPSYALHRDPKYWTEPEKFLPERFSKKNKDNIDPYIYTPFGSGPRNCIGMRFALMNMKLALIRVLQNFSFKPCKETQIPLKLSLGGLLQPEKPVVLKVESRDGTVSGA
Chain of Histone deacetylase 3 (O15379 whole entry): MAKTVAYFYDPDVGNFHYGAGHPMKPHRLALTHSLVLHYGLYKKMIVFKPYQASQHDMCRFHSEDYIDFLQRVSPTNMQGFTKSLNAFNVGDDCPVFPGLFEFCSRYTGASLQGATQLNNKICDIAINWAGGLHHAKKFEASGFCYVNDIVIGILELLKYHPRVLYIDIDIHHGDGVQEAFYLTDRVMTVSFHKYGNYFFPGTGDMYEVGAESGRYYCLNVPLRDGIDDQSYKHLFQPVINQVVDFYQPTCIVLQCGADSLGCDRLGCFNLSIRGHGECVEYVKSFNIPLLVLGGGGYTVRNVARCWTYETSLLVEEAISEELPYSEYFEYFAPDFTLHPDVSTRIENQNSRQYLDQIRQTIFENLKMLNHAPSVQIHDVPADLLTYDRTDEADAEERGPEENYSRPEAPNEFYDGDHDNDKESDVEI

IC50 [1]: 1.1 nM | IC50 [2]: 177 nM | inhibition [3]: inactive | IC50 [4]: > 20 µM | IC50 [5]: > 20 µM | fraction unbound [7]: 0.018 | Vdss [8]: 5.3 L/kg | AUC [9]: 2.6 µM·h
SMILES: CCC(=O)CCCCC[C@H](NC(=O)C1CN(C)C1)c1ncc(-c2cc3ccccc3nc2OC)o1
Activity [6]: Non-Toxic

From ChEMBL document CHEMBL5247577, “Improved Selective Class I HDAC and Novel Selective HDAC3 Inhibitors: Beyond Hydroxamic Acids and Benzamides” (ACS Med Chem Lett, 2019)
